In ChEMBL document CHEMBL1212735, “Metronidazole resistance in Prevotella spp. and description of a new nim gene in Prevotella baroniae” (2010):
In brackets after ≈: the same amount, converted by molar mass.

How the values were obtained:
Type in all cases: functional
[1] = test system: Prevotella nanceiensis; experiment: Antimicrobial activity against slow growing colonies of Prevotella nanceiensis LBN 298 deficient in nim gene assessed as inhibition of growth at 48 hrs by agar dilution method; conditions: Hoylesella nanceiensis, LBN 298, 48 h
Outline: (§1)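 Metronidazole MIC by agar dilution per CLSI M11-A7 on brucella agar with 5% sheep blood, hemin and vitamin K1. Plates incubated anaerobically at 35°C and read at 48 h, with a second reading after a further 72 h. B. fragilis ATCC 25285T and B. thetaiotaomicron ATCC 29741 served as controls. Done in duplicate; EUCAST breakpoints applied (S ≤4, R ≥8 μg/ml).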

[2] = test system: Bacteroides fragilis; experiment: Antimicrobial activity against Bacteroides fragilis ATCC 25285T deficient in nimI gene assessed as inhibition of growth after three consecutive subcultures on compound free medium by agar dilution method
Outline: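 Resistance induction: bacterial suspensions were plated on supplemented brucella blood agar with rising metronidazole concentrations. Colonies from the highest concentration were tested by agar dilution. MIC was then redetermined after three consecutive subcultures on drug-free agar. Resistance counted as stable if the MIC held within ±1 dilution. Anaerobic growth at 37°C. Duplicate experiments.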

[3] = test system: Prevotella baroniae; experiment: Antimicrobial activity against Prevotella baroniae LBN 432 expressing nimI gene assessed as inhibition of growth after several passages on plates containing increasing concentration of compound by agar dilution method; conditions: Segatella baroniae
Outline: (§2)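 Induction of metronidazole resistance: bacterial suspensions inoculated onto brucella blood agar (5% sheep blood, hemin, vitamin K1) containing metronidazole at increasing concentrations, grown anaerobically at 37°C. Colonies growing at the highest concentration were retested for MIC by CLSI agar dilution on the same agar. Duplicate experiments.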

[4] = test system: Prevotella bivia; experiment: Antimicrobial activity against slow growing colonies of Prevotella bivia LBN 346 deficient in nim gene assessed as inhibition of growth at 48 hrs by agar dilution method; conditions: LBN 346, 48 h
Outline: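 Slowly growing colonies inside the Etest inhibition zone, seen after prolonged incubation (an additional 72 h after the 48 h reading), were subcultured without antibiotic. They were then retested for metronidazole MIC by agar dilution on supplemented brucella blood agar under anaerobic conditions.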

[5] = test system: Prevotella baroniae; experiment: Antimicrobial activity against Prevotella baroniae LBN 427 expressing nimI gene assessed as inhibition of growth after several passages on plates containing increasing concentrations of compound by agar dilution method; conditions: Segatella baroniae; outline: as §2
[6] = test system: Prevotella baroniae; experiment: Antimicrobial activity against Prevotella baroniae LBN 432 expressing nimI gene assessed as inhibition of growth after three consecutive subcultures on compound free medium by agar dilution method; conditions: Segatella baroniae
Outline: (§3)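 Stability of induced resistance: metronidazole-selected isolates were subcultured three consecutive times on drug-free brucella blood agar (5% sheep blood, hemin, vitamin K1) under anaerobic conditions, then MIC was redetermined by CLSI agar dilution. Resistance was called stable if the MIC held within ±1 dilution. Duplicate experiments.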

[7] = test system: Prevotella baroniae; experiment: Antimicrobial activity against Prevotella baroniae LBN 475 expressing nimI gene assessed as inhibition of growth after three consecutive subcultures on compound free medium by agar dilution method; conditions: Segatella baroniae; outline: as §3
[8] = test system: Prevotella bivia; experiment: Antimicrobial activity against slow growing colonies of Prevotella bivia LBP 65 deficient in nim gene assessed as inhibition of growth at 48 hrs by agar dilution method; conditions: LBP 65, 48 h; outline: as §1
[9] = test system: Prevotella baroniae; experiment: Antimicrobial activity against Prevotella baroniae LBN 466 expressing nim gene assessed as inhibition of growth at 48 hrs by agar dilution method; conditions: Segatella baroniae, LBN 466, 48 h
Outline: (§4)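 Metronidazole MIC by agar dilution (CLSI M11-A7) on brucella agar with 5% sheep blood, hemin and vitamin K1. Plates were read after 48 h at 35°C under anaerobic conditions. Susceptible was MIC ≤ 4 μg/ml and resistant MIC ≥ 8 μg/ml (EUCAST). B. fragilis ATCC 25285T and B. thetaiotaomicron ATCC 29741 were run as controls. Duplicate assays.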

[10] = test system: Prevotella baroniae; experiment: Antimicrobial activity against Prevotella baroniae LBN 432 expressing nim gene assessed as inhibition of growth at 48 hrs by agar dilution method; conditions: Segatella baroniae, LBN 432, 48 h; outline: as §4
[11] = test system: Prevotella bivia; experiment: Antimicrobial activity against Prevotella bivia LBP 38 deficient in nim gene assessed as inhibition of growth at 48 hrs by agar dilution method; conditions: LBP 38, 48 h; outline: as §4
[12] = test system: Prevotella bivia; experiment: Antimicrobial activity against Prevotella bivia LBN 330 deficient in nim gene assessed as inhibition of growth at 48 hrs by agar dilution method; conditions: LBN 330, 48 h; outline: as §4
[13] = test system: Prevotella bivia; experiment: Antimicrobial activity against Prevotella bivia LBN 350 deficient in nim gene assessed as inhibition of growth at 48 hrs by agar dilution method; conditions: LBN 350, 48 h; outline: as §4
[14] = test system: Prevotella baroniae; experiment: Antimicrobial activity against Prevotella baroniae LBN 430 expressing nimI gene assessed as inhibition of growth after several passages on plates containing increasing concentrations of compound by agar dilution method; conditions: Segatella baroniae; outline: as §2
[15] = test system: Prevotella bivia; experiment: Antimicrobial activity against Prevotella bivia LBN 334 deficient in nim gene assessed as inhibition of growth at 48 hrs by agar dilution method; conditions: LBN 334, 48 h; outline: as §4
[16] = test system: Prevotella bivia; experiment: Antimicrobial activity against Prevotella bivia LBP 78 deficient in nim gene assessed as inhibition of growth at 48 hrs by agar dilution method; conditions: LBP 78, 48 h; outline: as §4

Question: For `Cc1ncc([N+](=O)[O-])n1CCO` [METRONIDAZOLE], which MIC [1] is on record?
Answer: The MIC was 32 µg/mL (≈ 187 µM).

Question: And the MIC [2]?
Answer: Its MIC is 128 µg/mL (≈ 748 µM).

Question: What about the MIC [3] of the same compound?
Answer: Its MIC is 64 µg/mL (≈ 374 µM).

Question: What about the MIC [4] of the same compound?
Answer: Its MIC is 16 µg/mL (≈ 93.5 µM).

Question: What about the MIC [5] of the same compound?
Answer: The MIC was 128 µg/mL (≈ 748 µM).

Question: And the MIC [6]?
Answer: Its MIC is 64 µg/mL (≈ 374 µM).

Question: What about the MIC [7] of the same compound?
Answer: The MIC was 256 µg/mL (≈ 1500 µM).

Question: What about the MIC [8] of the same compound?
Answer: Its MIC is 32 µg/mL (≈ 187 µM).

Question: And the MIC [9]?
Answer: The MIC was 2 µg/mL (≈ 11.7 µM).

Question: And the MIC [10]?
Answer: The MIC was 2 µg/mL (≈ 11.7 µM).

Question: And the MIC [11]?
Answer: Its MIC is 2 µg/mL (≈ 11.7 µM).

Question: What about the MIC [12] of the same compound?
Answer: The MIC was 2 µg/mL (≈ 11.7 µM).

Question: What about the MIC [13] of the same compound?
Answer: Its MIC is 2 µg/mL (≈ 11.7 µM).

Question: What about the MIC [14] of the same compound?
Answer: Its MIC is 128 µg/mL (≈ 748 µM).

Question: And the MIC [15]?
Answer: Its MIC is 2 µg/mL (≈ 11.7 µM).

Question: What about the MIC [16] of the same compound?
Answer: Its MIC is 4 µg/mL (≈ 23.4 µM).
